Reference: ChEMBL document CHEMBL4765454, “Betulinic acid derived amides are highly cytotoxic, apoptotic and selective” (Eur J Med Chem, 2020)
The source made the active and inactive calls. No cut-off for these calls is given here.

What was measured:
A-375 [1] = test: Cytotoxicity against human A-375 cells assessed as reduction in cell viability incubated for 72 hrs by SRB assay; format: functional, cell-based; details: Homo sapiens, A-375, 72 h; read-out: EC50
NIH3T3 = test: Cytotoxicity against mouse NIH3T3 cells assessed as reduction in cell viability incubated for 72 hrs by SRB assay; format: cell-based; details: Mus musculus, NIH3T3, 72 h; read-out: EC50
FaDu = test: Cytotoxicity against human FaDu cells assessed as reduction in cell viability incubated for 72 hrs by SRB assay; format: functional, cell-based; details: Homo sapiens, FaDu, 72 h; read-out: EC50
A2780 = test: Cytotoxicity against human A2780 cells assessed as reduction in cell viability incubated for 72 hrs by SRB assay; format: functional, cell-based; details: Homo sapiens, A2780, 72 h; read-out: EC50
[2] = Selectivity ratio of EC50 for mouse NIH3T3 cells to EC50 for human FaDu cells
HT-29 = test: Cytotoxicity against human HT-29 cells assessed as reduction in cell viability incubated for 72 hrs by SRB assay; format: functional, cell-based; details: Homo sapiens, HT-29, 72 h; read-out: EC50
MCF7 = test: Cytotoxicity against human MCF7 cells assessed as reduction in cell viability incubated for 72 hrs by SRB assay; format: functional, cell-based; details: Homo sapiens, MCF7, 72 h; read-out: EC50
[3] = Selectivity ratio of EC50 for mouse NIH3T3 cells to EC50 for human HT-29 cells; format: toxicity; details: NIH3T3 cells versus HT-29 cells, read-out: Ratio EC50
[4] = Selectivity ratio of EC50 for mouse NIH3T3 cells to EC50 for human A375 cells; format: toxicity; details: NIH3T3 cells versus A375 cells, read-out: Ratio EC50
[5] = Selectivity ratio of EC50 for mouse NIH3T3 cells to EC50 for human A2780 cells; format: toxicity; details: NIH3T3 cells versus A2780 cells, read-out: Ratio EC50
[6] = Selectivity ratio of EC50 for mouse NIH3T3 cells to EC50 for human MCF7 cells; format: toxicity; details: NIH3T3 cells versus MCF7 cells, read-out: Ratio EC50
A-375 [7] = test: Cell cycle arrest in human A375 cells assessed as accumulation at S phase measured after 48 hrs by propidium iodide staining based flow cytometry (reference value: 31.3%); format: functional
A-375 [8] = test: Induction of apoptosis in human A375 cells assessed as cell shrinkage at 4.8 uM measured after 48 hrs by microscopic analysis; format: functional, cell-based
In short: (§1)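 A375 cells treated at 3.0, 4.8 or 6.2 µM and inspected by light microscopy after 24 h or 48 h. Cell number and morphology were scored for apoptotic features: shrinkage, strangulation and blebbing.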

A-375 [9] = test: Induction of apoptosis in human A375 cells assessed as early apoptotic cells at 4.8 uM measured after 48 hrs by Annexin V-FITC/propidium iodide staining based flow cytometry (reference value: 1.622%); format: functional
A-375 [10] = test: Induction of apoptosis in human A375 cells assessed as viable cells at 4.8 uM measured after 48 hrs by Annexin V-FITC/propidium iodide staining based flow cytometry (reference value: 92.723%); format: functional; details: read-out: Activity
A-375 [11] = test: Induction of apoptosis in human A375 cells assessed as late apoptotic cells at 4.8 uM measured after 24 hrs by Annexin V-FITC/propidium iodide staining based flow cytometry (reference value: 7.352%); format: functional
A-375 [12] = test: Cell cycle arrest in human A375 cells assessed as accumulation at subG1 phase measured after 48 hrs by propidium iodide staining based flow cytometry (reference value: 0.57%); format: functional
A-375 [13] = test: Cell cycle arrest in human A375 cells assessed as accumulation at G2/M phase measured after 24 hrs by propidium iodide staining based flow cytometry (reference value: 7.48%); format: functional
A-375 [14] = test: Induction of apoptosis in human A375 cells assessed as late apoptotic cells at 4.8 uM measured after 48 hrs by Annexin V-FITC/propidium iodide staining based flow cytometry (reference value: 5.108%); format: functional
A-375 [15] = test: Cell cycle arrest in human A375 cells assessed as accumulation at G2/M phase measured after 48 hrs by propidium iodide staining based flow cytometry (reference value: 10.83%); format: functional
A-375 [16] = test: Induction of apoptosis in human A375 cells assessed as necrotic cells at 4.8 uM measured after 24 hrs by Annexin V-FITC/propidium iodide staining based flow cytometry (reference value: 0.331%); format: functional
A-375 [17] = test: Induction of apoptosis in human A375 cells assessed as early apoptotic cells at 4.8 uM measured after 24 hrs by Annexin V-FITC/propidium iodide staining based flow cytometry (reference value: 2.194%); format: functional
A-375 [18] = test: Induction of apoptosis in human A375 cells assessed as viable cells at 4.8 uM measured after 24 hrs by Annexin V-FITC/propidium iodide staining based flow cytometry (reference value: 90.123%); format: functional; details: read-out: Activity
A-375 [19] = test: Induction of apoptosis in human A375 cells assessed as blebbing at 4.8 uM measured after 48 hrs by microscopic analysis; format: functional, cell-based; in short: as §1
A-375 [20] = test: Cell cycle arrest in human A375 cells assessed as accumulation at G1 phase measured after 24 hrs by propidium iodide staining based flow cytometry (reference value: 44.59%); format: functional
A-375 [21] = test: Cell cycle arrest in human A375 cells assessed as accumulation at subG1 phase measured after 24 hrs by propidium iodide staining based flow cytometry (reference value: 0.46%); format: functional
A-375 [22] = test: Cell cycle arrest in human A375 cells assessed as accumulation at S phase measured after 24 hrs by propidium iodide staining based flow cytometry (reference value: 47.46%); format: functional
A-375 [23] = test: Induction of apoptosis in human A375 cells assessed as strangulation at 4.8 uM measured after 48 hrs by microscopic analysis; format: functional, cell-based; in short: as §1
A-375 [24] = test: Induction of apoptosis in human A375 cells assessed as necrotic cells at 4.8 uM measured after 48 hrs by Annexin V-FITC/propidium iodide staining based flow cytometry (reference value: 0.547%); format: functional
A-375 [25] = test: Induction of apoptosis in human A375 cells at 4.8 uM measured after 24 hrs by microscopic analysis; format: functional, cell-based; in short: as §1
A-375 [26] = test: Cell cycle arrest in human A375 cells assessed as accumulation at G1 phase measured after 48 hrs by propidium iodide staining based flow cytometry (reference value: 57.3%); format: functional

C=C(C)[C@@H]1CC[C@]2(C(=O)O)CC[C@]3(C)[C@H](CC[C@@H]4[C@@]5(C)C[C@H](OC(C)=O)[C@H](OC(C)=O)C(C)(C)[C@@H]5CC[C@]43C)[C@@H]12
EC50 (A-375 [1]): 15.8 µM
EC50 (NIH3T3): 14.1 µM
EC50 (FaDu): 13.5 µM
EC50 (A2780): 8.68 µM
Ratio EC50 [2]: 1
EC50 (HT-29): 17.4 µM
EC50 (MCF7): 11.2 µM
selectivity ratio [3]: 0.8
selectivity ratio [4]: 0.9
selectivity ratio [5]: 1.6
selectivity ratio [6]: 1.3

C=C(C)[C@@H]1CC[C@]2(C(=O)Nc3cccc4ncccc34)CC[C@]3(C)[C@H](CC[C@@H]4[C@@]5(C)C[C@H](OC(C)=O)[C@H](OC(C)=O)C(C)(C)[C@@H]5CC[C@]43C)[C@@H]12
EC50 (A-375 [1]): 2.9 µM
Activity (A-375 [7]): 57.06%
Activity (A-375 [8]): Active
Activity (A-375 [9]): 18.861%
EC50 (NIH3T3): > 120 µM
viability at 4.8 µM (A-375 [10]): 67.4%
Activity (A-375 [11]): 10.295%
EC50 (FaDu): 3.49 µM
Activity (A-375 [12]): 11.49%
Activity (A-375 [13]): 0.43%
Activity (A-375 [14]): 12.388%
EC50 (A2780): 3.24 µM
Activity (A-375 [15]): 0%
Activity (A-375 [16]): 0.749%
Ratio EC50 [2]: 34.4
Activity (A-375 [17]): 6.495%
viability at 4.8 µM (A-375 [18]): 80.4%
Activity (A-375 [19]): Active
Activity (A-375 [20]): 37.51%
EC50 (HT-29): > 30 µM
Activity (A-375 [21]): 3.53%
Activity (A-375 [22]): 58.53%
EC50 (MCF7): 6.26 µM
selectivity ratio [3]: 4
Activity (A-375 [23]): Active
Activity (A-375 [24]): 1.342%
Activity (A-375 [25]): Active
selectivity ratio [5]: 37
Activity (A-375 [26]): 31.39%
selectivity ratio [6]: 19.2
